Screening results as filed in PubChem BioAssay.
Sampled rows, rich in hits. Any-hit rate of the full collection: about 2.6%.
SENP7 block: SENP7 protease inhibitors, primary screen, biochemical, luminescence, uHTS. Sentrin-specific protease 7 (Homo sapiens), Q9BQF6. recombinant SENP7, Z-RLRGG-aminoluciferin luminescence, 40 min. 330,000 tested, 1.5% active. AID 434973, 2010. inhibition, % at 5 µM;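 active means inhibition above about 50% at the single test dose, limit read from the data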
Target sequence (Q9BQF6 706-1050 limits assumed): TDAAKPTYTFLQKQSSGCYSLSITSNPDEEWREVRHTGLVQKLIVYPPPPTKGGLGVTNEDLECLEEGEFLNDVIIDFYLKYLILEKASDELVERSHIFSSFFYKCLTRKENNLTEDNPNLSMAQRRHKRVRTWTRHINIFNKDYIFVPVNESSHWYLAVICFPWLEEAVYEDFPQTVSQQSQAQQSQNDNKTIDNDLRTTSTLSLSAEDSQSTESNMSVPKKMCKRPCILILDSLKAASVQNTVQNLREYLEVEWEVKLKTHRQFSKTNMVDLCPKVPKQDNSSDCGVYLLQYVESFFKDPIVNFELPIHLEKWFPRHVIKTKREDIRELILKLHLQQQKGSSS
SENP6 block: SENP6 protease inhibitors, primary screen, biochemical, luminescence, uHTS; Sentrin-specific protease 6 (Homo sapiens), Q9GZR1; Recombinant SENP6 catalytic domain, aminoluciferin luminescence; inhibition, % at 10 µM; 330,000 tested, 1.8% active; AID 2599, 2010;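 active means inhibition above about 50% at the single tested dose, limit read from the data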
UCH37 DUB inh: inhibitors of human UCH37 deubiquitinase, primary screen, biochemical, Ub-AMC cleavage, fluorescence; Ubiquitin carboxyl-terminal hydrolase isozyme L5 (Homo sapiens), Q9Y5K5; inhibition, % (concentration not given with the values); 330,000 tested, 0.33% active; purified proteasome/UCH37; AID 588478, 2011;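 active means mean inhibition over replicate wells above about 20%, limit read from the data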
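Reagent: Ub-AMC substrate; assay system: Proteasome-associated human UCH37 deubiquitinase; controls: no-proteasome and no-compound wells; read-out: % inhibition of Ub-AMC cleavage fluorescence; timing: 30 min preincubation with enzyme, 25 min cleavage at room temperature; signal: AMC fluorescence from Ub-AMC cleavage, excitation 355 nm, emission 460 nm; buffer or medium: Tris-HCl pH 7.4 plus ovalbumin, ATP-MgCl2, DTT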
SENP8 block-1: SENP8 protease inhibitors, primary screen, biochemical, luminescence. Sentrin-specific protease 8 (Homo sapiens), Q96LD8. purified SENP8, Z-RLRGG-aminoluciferin cleavage. inhibition, % at 10 µM. 330,000 tested, 1.2% active; in the data active means inhibition above about 50%
Target sequence (Q96LD8 whole entry, looked up): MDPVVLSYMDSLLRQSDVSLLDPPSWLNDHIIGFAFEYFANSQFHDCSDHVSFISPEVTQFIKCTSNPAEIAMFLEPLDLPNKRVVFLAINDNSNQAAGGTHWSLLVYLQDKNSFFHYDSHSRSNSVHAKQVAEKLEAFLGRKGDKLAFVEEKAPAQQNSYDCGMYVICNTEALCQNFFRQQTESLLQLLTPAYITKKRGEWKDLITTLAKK
SENP8 block-2: human SENP8 protease inhibitors, primary screen, biochemical, fluorescence, Nedd8 protein substrate, uHTS | Sentrin-specific protease 8 (Homo sapiens), Q96LD8 | recombinant SENP8 | inhibition, % at 20 µM | 360,000 tested, 0.64% active | AID 602440, 2012; in the data active means inhibition mostly above about 40%, no sharp cut-off; inactive means mostly below about 27%
SENP1 FRET inh: human SENP1 catalytic domain inhibitors, primary screen, biochemical, FRET, uHTS; Sentrin-specific protease 1 (Homo sapiens), Q9P0U3; recombinant SENP1 catalytic domain, CyPet-SUMO1-YPet FRET cleavage; inhibition, % at 10 µM; 360,000 tested, 0.21% active;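 active means inhibition at least 30% at 10 µM, raw YFP signal under a set limit, fluorescence ratio 0.5 to 1.5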
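Compound: 10 µM single point, 0.5% DMSO; Test system: hSENP1 catalytic domain, recombinant; Timing: 50 min reaction at room temperature; Technique: FRET, CFP and YFP emission; Control set: no-enzyme wells low, DMSO-plus-enzyme wells high control.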
SENP8 confirm: SENP8 protease inhibitors, retest, confirmation, biochemical, luminescence, single concentration; inhibition, % at 12.5 µM; shares compounds with SENP7 block; Recombinant SENP8, Z-RLRGG-aminoluciferin luminescence, 60 min; 6,200 tested, 40% active;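 active means mean inhibition across replicates above about 50%, limit read from the data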
SENP6 conf: SENP6 protease inhibitors, confirmation, biochemical, luminescence, single concentration | shares compounds with SENP7 block | recombinant SENP6, Z-RLRGG-aminoluciferin luminescence | inhibition, % at 12.5 µM | 6,200 tested, 58% active | AID 488915, 2010
SENP7 confirm: SENP7 protease inhibitors, retest, confirmation, biochemical, luminescence, single concentration; shares compounds with SENP7 block; recombinant SENP7, Z-RLRGG-aminoluciferin luminescence, 40 min; inhibition, % at 12.5 µM; 6,200 tested, 69% active; AID 488917, 2010
Casp3 SENP sel: caspase-3 protease inhibitors, confirmation, selectivity assay for SENP inhibitor project, biochemical, single concentration; shares compounds with SENP7 block; purified caspase-3, Z-DEVD-aminoluciferin luminescence, 60 min; inhibition, % at 12.5 µM; 6,200 tested, 60% active; AID 488918, 2010;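 active means mean inhibition above about 50%, limit read from the data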
Luc interf: luminescence interference (SENP counter-screen) | Pre-incubated SENP8/Z-RLRGG-aminoluciferin, luciferase luminescence interference | inhibition, % at 12.5 µM | shares compounds with SENP7 block | 6,200 tested, 39% active;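 active means mean inhibition above about 50% when retested at one dose, limit read from the data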
Of the large screens only hits and unclear results are named; the others gave an inactive call (follow-up assays come after a bar, where shown).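 How the source made its calls, unless noted: active means mean inhibition above about 50% in the one-dose retest (limit read from the data); inactive means the rest.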

Cc1cc(NC(=O)c2ccccc2Cl)no1	none
Cc1cc(NC(=O)c2sc3ccccc3c2O)no1	SENP7 block 73, SENP6 block 89, SENP8 block-1 75 | SENP8 confirm 86 | SENP6 conf 85 | SENP7 confirm 98 | Casp3 SENP sel 92 | Luc interf 65
CCCc1cc(C(=O)Nc2ccc(F)cc2F)no1	SENP6 block 63 | SENP8 confirm inactive | SENP6 conf inactive | SENP7 confirm 71 | Casp3 SENP sel 60 | Luc interf inactive
COc1ccccc1/C=C/C(=O)NCC(=O)NN=Cc1ccc(C(=O)O)cc1	none (no result: SENP7 block, SENP6 block, SENP8 block-1, SENP8 block-2, SENP1 FRET inh)
COc1ccc(CNC(=O)C2CC(O)CN2C(=O)Nc2ccccc2)cc1 (stereo not drawn)	none
CC(=NNC(=S)NC(C)C)c1ccc(Cl)c([N+](=O)[O-])c1	none (no result: SENP7 block, SENP6 block, SENP8 block-1, SENP8 block-2, SENP1 FRET inh)
CCCCCCC(=NNS(C)(=O)=O)c1ccccc1	none (no result: SENP7 block, SENP6 block, SENP8 block-1, SENP8 block-2, SENP1 FRET inh)
O=C(Oc1ccc(-c2cnc3ccccc3n2)cc1)c1cc([N+](=O)[O-])ccc1Cl	SENP7 block 78 (no result: UCH37 DUB inh) | SENP8 confirm inactive | SENP6 conf inactive | SENP7 confirm inactive | Casp3 SENP sel inactive | Luc interf inactive
COc1ccc(C(=O)/C=C/Nc2cccc(O)c2)cc1	SENP7 block 85.4, SENP6 block 92.9, SENP8 block-1 87.9 | SENP8 confirm 95.5 | SENP6 conf 96.8 | SENP7 confirm 101.5 | Casp3 SENP sel 91.0 | Luc interf 91.4
Cc1cccc(N/C=C/C(=O)c2ccc(Cl)cc2)c1	SENP7 block 89.5, SENP6 block 73.0, SENP8 block-1 66.2 | SENP8 confirm inactive | SENP6 conf inactive | SENP7 confirm inactive | Casp3 SENP sel inactive | Luc interf inactive
Cc1ccc(-c2ccc(CO)o2)cc1N	none
COc1ccc(C(=O)Nc2ccc(N3CCCCC3)cc2)cc1Br	SENP7 block 68.4 | SENP8 confirm inactive | SENP6 conf inactive | SENP7 confirm inactive | Casp3 SENP sel inactive | Luc interf inactive
CC(=O)c1cccc(NC(=O)c2cc(-c3ccc(C)cc3)on2)c1	none
O=c1oc(Nc2cccc(F)c2)nc2ccccc12	none
Cc1ccc2c(c1)COc1c3ccc(C(=O)N4CCOCC4)cc3nn1-2	SENP7 block 69, SENP6 block 71 | SENP8 confirm 72 | SENP6 conf 69 | SENP7 confirm 90 | Casp3 SENP sel 88 | Luc interf 76
CC(Cn1nnc([N+](=O)[O-])n1)=NNC(=O)c1ccccc1Cl	none (no result: SENP7 block, SENP6 block, SENP8 block-1, SENP8 block-2, SENP1 FRET inh)
O=C(Oc1ccc(C=NNC(=O)c2ccco2)cc1)c1ccccc1	none (no result: SENP7 block, SENP6 block, SENP8 block-1, SENP8 block-2, SENP1 FRET inh)
CCOC(=O)C1Nc2ccc(C)cc2C2C=CCC12 (stereo not drawn)	none
COc1cccc(C(=O)/C=C/Nc2cc(C)ccc2O)c1	SENP7 block 101.1, SENP6 block 91.8, SENP8 block-1 84.1 | SENP8 confirm inactive | SENP6 conf 92.4 | SENP7 confirm 99.4 | Casp3 SENP sel 71.9 | Luc interf 86.6
